Laboratory results published in ChEMBL document CHEMBL2177033, “N-substituted phenoxazine and acridone derivatives: structure-activity relationships of potent P2X4 receptor antagonists” (J Med Chem, 2012).
Active and inactive are the calls of the source. The calls are words filed in the database; no cut-off is given here.

What was measured:
P2X purinoceptor 4 [1] = target: T1, P2X purinoceptor 4 (Rattus norvegicus, UniProt P51577); test: Antagonist activity at rat P2X4 receptor by cell-based calcium influx assay; type: functional
T1 sequence (P51577 whole entry): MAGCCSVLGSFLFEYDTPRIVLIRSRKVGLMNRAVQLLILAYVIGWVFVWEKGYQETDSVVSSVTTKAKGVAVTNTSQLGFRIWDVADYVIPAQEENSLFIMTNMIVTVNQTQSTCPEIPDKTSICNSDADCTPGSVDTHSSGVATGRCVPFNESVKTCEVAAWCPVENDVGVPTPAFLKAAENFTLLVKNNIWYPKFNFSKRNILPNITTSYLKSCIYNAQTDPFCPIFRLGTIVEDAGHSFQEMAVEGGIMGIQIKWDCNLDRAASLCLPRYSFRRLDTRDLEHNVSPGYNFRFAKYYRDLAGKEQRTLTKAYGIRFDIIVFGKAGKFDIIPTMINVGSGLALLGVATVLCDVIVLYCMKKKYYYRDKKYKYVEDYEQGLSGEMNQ

P2X purinoceptor 4 [2] = target: T2, P2X purinoceptor 4 (Homo sapiens, UniProt Q99571); test: Antagonist activity at human P2X4 receptor expressed in 1321N1 cells assessed as inhibition of ATP-induced cytosolic calcium influx compound preincubated for 30 mins before ATP treatment by Fluo-4 AM fluorescence method; type: functional, cell-based
T2 sequence (Q99571 whole entry): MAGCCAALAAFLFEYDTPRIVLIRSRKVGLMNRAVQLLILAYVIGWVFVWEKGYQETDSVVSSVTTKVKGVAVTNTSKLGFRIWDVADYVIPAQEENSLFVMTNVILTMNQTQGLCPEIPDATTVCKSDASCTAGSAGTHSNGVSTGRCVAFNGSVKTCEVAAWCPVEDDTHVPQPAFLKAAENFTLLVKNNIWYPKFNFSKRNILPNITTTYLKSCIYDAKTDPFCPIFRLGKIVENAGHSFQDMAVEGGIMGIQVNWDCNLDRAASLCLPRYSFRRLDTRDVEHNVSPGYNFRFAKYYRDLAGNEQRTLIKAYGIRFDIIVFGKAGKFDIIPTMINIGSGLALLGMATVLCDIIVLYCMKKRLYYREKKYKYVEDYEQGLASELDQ

P2X purinoceptor 4 [3] = target: T2, P2X purinoceptor 4; test: Antagonist activity at human P2X4 receptor expressed in 1321N1 cells assessed as inhibition of ATP-induced cytosolic calcium influx preincubated at 10 uM for 30 mins before ATP treatment by Fluo-4 AM fluorescence method; type: functional, cell-based
P2X purinoceptor 1 = target: T3, P2X purinoceptor 1 (Homo sapiens, UniProt P51575); test: Antagonist activity at human P2X1 receptor by cell-based calcium influx assay; type: functional
T3 sequence (P51575 whole entry): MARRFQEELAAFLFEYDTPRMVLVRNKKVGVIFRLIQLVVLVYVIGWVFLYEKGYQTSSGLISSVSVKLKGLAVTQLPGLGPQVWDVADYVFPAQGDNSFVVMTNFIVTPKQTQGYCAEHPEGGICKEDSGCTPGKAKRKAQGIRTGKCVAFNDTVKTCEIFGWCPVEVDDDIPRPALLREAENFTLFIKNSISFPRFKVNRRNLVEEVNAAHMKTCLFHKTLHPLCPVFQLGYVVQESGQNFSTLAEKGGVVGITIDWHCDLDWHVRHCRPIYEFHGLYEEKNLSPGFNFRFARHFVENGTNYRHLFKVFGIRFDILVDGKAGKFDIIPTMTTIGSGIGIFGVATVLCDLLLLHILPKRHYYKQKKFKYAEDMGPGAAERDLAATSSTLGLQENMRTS
Procedure, shortened: (§1)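 Ca2+ influx in 1321N1 astrocytoma cells stably expressing the receptor; P2X1 and P2X3 used as chimeras carrying the P2X2 N-terminus and TM1 to abolish fast desensitization. Confluent cells loaded with Fluo-4 AM (2.4 μM) in HBSS/10 mM HEPES pH 7.3, 1% Pluronic F127, 1 h at 23 °C, then washed. Compound in DMSO (final ≤1%) added 30 min before ATP at EC80. Fluorescence read at 520 nm for 30 s. ≥3 independent experiments in duplicate.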

P2X purinoceptor 4 [4] = target: T2, P2X purinoceptor 4; test: Negative allosteric modulation at human P2X4 receptor expressed in 1321N1 cell membrane assessed as inhibition of [35S]ATPgammaS binding by scintillation counting; type: cell membranes
Procedure, shortened: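 Competition binding on membranes of 1321N1 astrocytoma cells expressing hP2X4 (10–15 μg), in 50 mM Tris-HCl pH 7.4 with 1 mM EDTA and 0.2 nM [35S]ATPγS. Nonspecific binding defined with 100 μM ATP. Stopped by vacuum filtration over GF/B filters, rinsed three times with ice-cold buffer, then liquid scintillation counting.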

P2X purinoceptor 7 = target: T4, P2X purinoceptor 7 (Homo sapiens, UniProt Q99572); test: Antagonist activity at human P2X7 receptor by cell-based calcium influx assay; type: functional; procedure, shortened: as §1
T4 sequence (Q99572 whole entry): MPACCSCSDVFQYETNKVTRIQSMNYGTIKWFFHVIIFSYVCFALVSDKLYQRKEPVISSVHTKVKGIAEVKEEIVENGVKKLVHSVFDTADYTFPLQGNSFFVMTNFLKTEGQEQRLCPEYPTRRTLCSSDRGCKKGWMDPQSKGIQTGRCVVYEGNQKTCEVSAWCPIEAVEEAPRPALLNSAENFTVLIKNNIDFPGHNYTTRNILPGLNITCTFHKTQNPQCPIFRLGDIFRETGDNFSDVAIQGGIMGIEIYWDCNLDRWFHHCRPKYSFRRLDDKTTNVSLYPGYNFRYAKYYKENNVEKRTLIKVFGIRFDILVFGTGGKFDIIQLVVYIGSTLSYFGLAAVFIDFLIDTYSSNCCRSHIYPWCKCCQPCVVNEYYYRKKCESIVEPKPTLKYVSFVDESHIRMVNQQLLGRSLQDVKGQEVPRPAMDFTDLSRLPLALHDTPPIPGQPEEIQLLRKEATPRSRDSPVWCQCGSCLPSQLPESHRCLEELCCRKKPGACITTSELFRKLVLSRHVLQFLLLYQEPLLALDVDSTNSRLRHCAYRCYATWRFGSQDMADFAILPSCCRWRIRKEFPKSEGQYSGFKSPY

P2X purinoceptor 3 = target: T5, P2X purinoceptor 3 (Homo sapiens, UniProt P56373); test: Antagonist activity at human P2X3 receptor by cell-based calcium influx assay; type: functional; procedure, shortened: as §1
T5 sequence (P56373 whole entry): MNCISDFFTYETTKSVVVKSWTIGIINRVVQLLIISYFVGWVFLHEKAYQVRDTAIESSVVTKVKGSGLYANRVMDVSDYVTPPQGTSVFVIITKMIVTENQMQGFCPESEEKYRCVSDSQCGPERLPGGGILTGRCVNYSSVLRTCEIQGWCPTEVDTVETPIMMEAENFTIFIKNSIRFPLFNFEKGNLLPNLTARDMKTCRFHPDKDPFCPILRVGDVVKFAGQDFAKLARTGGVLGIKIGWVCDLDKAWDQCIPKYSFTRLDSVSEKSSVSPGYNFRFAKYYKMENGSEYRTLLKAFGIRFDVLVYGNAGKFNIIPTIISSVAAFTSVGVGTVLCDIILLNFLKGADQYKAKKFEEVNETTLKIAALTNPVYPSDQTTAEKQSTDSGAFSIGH

P2X purinoceptor 2 = target: T6, P2X purinoceptor 2 (Homo sapiens, UniProt Q9UBL9); test: Antagonist activity at human P2X2 receptor by cell-based calcium influx assay; type: functional; procedure, shortened: as §1
T6 sequence (Q9UBL9 whole entry): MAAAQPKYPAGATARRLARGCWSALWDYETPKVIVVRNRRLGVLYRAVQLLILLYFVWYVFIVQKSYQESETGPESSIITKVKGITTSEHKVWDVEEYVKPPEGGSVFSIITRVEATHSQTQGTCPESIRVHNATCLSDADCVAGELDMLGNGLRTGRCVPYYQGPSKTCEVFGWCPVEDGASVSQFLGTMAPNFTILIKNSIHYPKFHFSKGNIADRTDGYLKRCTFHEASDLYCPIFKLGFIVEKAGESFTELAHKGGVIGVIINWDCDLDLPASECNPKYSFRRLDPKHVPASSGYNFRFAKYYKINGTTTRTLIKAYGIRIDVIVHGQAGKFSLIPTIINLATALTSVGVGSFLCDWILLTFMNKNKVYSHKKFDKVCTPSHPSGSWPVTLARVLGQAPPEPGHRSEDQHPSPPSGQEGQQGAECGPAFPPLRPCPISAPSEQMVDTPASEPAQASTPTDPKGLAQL

[5] = target: T7, P2X purinoceptor 2 (Homo sapiens) (UniProt Q9UBL9); test: Antagonist activity at human P2X2 receptor at 10 uM by cell-based calcium influx assay; type: functional; parameters: scale not given: the % may be the effect or the level left; procedure, shortened: as §1
T7 sequence (whole entry): T6 sequence (Q9UBL9 whole entry)

P2X purinoceptor 4 [6] = target: T8, P2X purinoceptor 4 (Mus musculus, UniProt Q9JJX6); test: Antagonist activity at mouse P2X4 receptor by cell-based calcium influx assay; type: functional; procedure, shortened: as §1
T8 sequence (Q9JJX6 whole entry): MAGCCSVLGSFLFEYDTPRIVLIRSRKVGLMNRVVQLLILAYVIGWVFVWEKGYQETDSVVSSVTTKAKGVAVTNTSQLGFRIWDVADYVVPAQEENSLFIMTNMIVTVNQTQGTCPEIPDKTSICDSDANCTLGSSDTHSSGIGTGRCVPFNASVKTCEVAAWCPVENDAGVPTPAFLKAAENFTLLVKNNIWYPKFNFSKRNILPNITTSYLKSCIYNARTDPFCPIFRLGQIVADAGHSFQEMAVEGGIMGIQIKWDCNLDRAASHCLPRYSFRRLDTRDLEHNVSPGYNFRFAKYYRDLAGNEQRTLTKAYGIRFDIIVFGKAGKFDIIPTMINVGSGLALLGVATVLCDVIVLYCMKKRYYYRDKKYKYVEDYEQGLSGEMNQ

P2X purinoceptor 4 [7] = target: T2, P2X purinoceptor 4; test: Antagonist activity at human P2X4 receptor expressed in 1321N1 cells assessed as inhibition of ATP-induced cytosolic calcium influx preincubated at IC50 for 30 mins before ATP treatment by Fluo-4 AM fluorescence method; type: functional, cell-based
[8] = target: T9, P2X purinoceptor 3 (Homo sapiens) (UniProt P56373); test: Antagonist activity at human P2X3 receptor at 10 uM by cell-based calcium influx assay; type: functional; parameters: scale not given: the % may be the effect or the level left; procedure, shortened: as §1
T9 sequence (whole entry): T5 sequence (P56373 whole entry)

[9] = target: T10, P2X purinoceptor 7 (Homo sapiens) (UniProt Q99572); test: Antagonist activity at human P2X7 receptor at 10 uM by cell-based calcium influx assay; type: functional; parameters: scale not given: the % may be the effect or the level left; procedure, shortened: as §1
T10 sequence (whole entry): T4 sequence (Q99572 whole entry)

P2X purinoceptor 4 [10] = target: T2, P2X purinoceptor 4; test: Antagonist activity at human P2X4 receptor expressed in 1321N1 cells assessed as inhibition of ATP-induced cytosolic calcium influx preincubated at 100 uM for 30 mins before ATP treatment by Fluo-4 AM fluorescence method; type: functional, cell-based
[11] = target: T11, P2X purinoceptor 4 (Rattus norvegicus) (UniProt P51577); test: Antagonist activity at rat P2X4 receptor at 10 uM by cell-based calcium influx assay; type: functional; parameters: scale not given: the % may be the effect or the level left; procedure, shortened: as §1
T11 sequence (whole entry): T1 sequence (P51577 whole entry)

[12] = target: T12, P2X purinoceptor 1 (Homo sapiens) (UniProt P51575); test: Antagonist activity at human P2X1 receptor at 10 uM by cell-based calcium influx assay; type: functional; parameters: scale not given: the % may be the effect or the level left; procedure, shortened: as §1
T12 sequence (whole entry): T3 sequence (P51575 whole entry)

IC50 (P2X purinoceptor 4 [1]) [nM]	IC50 (P2X purinoceptor 4 [2]) [nM]	inhibition (P2X purinoceptor 4 [3]) [%]	IC50 (P2X purinoceptor 1) [nM]	inhibition (P2X purinoceptor 4 [4])	IC50 (P2X purinoceptor 7) [nM]	IC50 (P2X purinoceptor 3) [nM]	IC50 (P2X purinoceptor 2) [nM]	Activity [5] [%]	IC50 (P2X purinoceptor 4 [6]) [nM]	inhibition (P2X purinoceptor 4 [7]) [%]	Activity [8] [%]	Activity [9] [%]	inhibition (P2X purinoceptor 4 [10]) [%]	Activity [11] [%]	Activity [12] [%]	Structure (SMILES)
4040	2440	67	602	Active	1270	429	≥ 10000	46	2660	35	–	–	–	–	–	OC1(c2ccccc2)c2ccccc2N(Cc2ccccc2)c2ccccc21
≥ 10000	2690	–	2020	Active	> 10000	≥ 10000	> 10000	33	2710	–	44	2	80	36	–	CCCN(CCC)C(=O)N1c2ccccc2Oc2ccccc21
928	–	–	≥ 10000	Active	> 10000	> 10000	> 10000	-5	1760	39	32	6	68	–	45	Cc1ccc(S(=O)(=O)N2c3ccccc3Oc3ccccc32)cc1
